Ten molecules from PMC6733178 (ACS Omega, 2019) can be followed below.

In experiment [1] the test system is S. aureus ATCC 25923 (Sa). Kind of experiment: MIC, broth microdilution with resazurin. The format is cell-based, Staphylococcus aureus. Conditions: for MIC: Staphylococcus aureus, ATCC25923, read-out: MIC Values Sa. The gist of the method:
(§1)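 CLSI broth microdilution. Strains were grown overnight at 35 °C on TSA or TSA with 5% sheep blood. Colonies were suspended in 0.9% saline to 0.5 McFarland, then diluted 1:100 in Mueller Hinton broth (about 1 × 10^6 CFU/mL). Test compound (2 mg/mL DMSO stock) was serially diluted 1:2 from 50 µg/mL final. Resazurin was added at 8 µg/mL final, and plates were incubated 35 °C for 20–24 h and read visually. MIC is the lowest concentration without the resazurin colour change. Each plate carried untreated, DMSO and antibiotic controls.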

Experiment [2] concerns B. subtilis ATCC 6623 (Bs). Put plainly: MIC, broth microdilution with resazurin. The format is cell-based. Conditions: NA = No Activity. (In general: In broth dilution the organism is exposed to a series of concentrations in liquid medium.)
The subject of experiment [3] is S. aureus BAA-2312 (Sa12). Put plainly: MIC, broth microdilution with resazurin. Conditions: for MIC: Staphylococcus aureus, BAA2312, read-out: MIC Values Sa12. Format: cell-based, Staphylococcus aureus. Summed up: as §1
Experiment [4] deals with S. aureus ATCC 33591 (Sa91). Put plainly: MIC, broth microdilution with resazurin. Format: cell-based, Staphylococcus aureus. The following applies: for MIC: Staphylococcus aureus, ATCC33591, read-out: MIC Values Sa91. The gist of the method: as §1
The subject of experiment [5] is S. aureus ATCC 700699 (Sa99). Put plainly: MIC, broth microdilution with resazurin. The format is cell-based, Staphylococcus aureus. The following applies: for MIC: Staphylococcus aureus, ATCC700699, read-out: MIC Values Sa99. The gist of the method: as §1
The subject of experiment [6] is S. aureus ATCC 33592 (Sa92). Put plainly: MIC, broth microdilution with resazurin. The following applies: for MIC: Staphylococcus aureus, ATCC33592, read-out: MIC Values Sa92. The format is cell-based, Staphylococcus aureus. Summed up: as §1
In experiment [7] the test system is S. epidermidis 700296 (Se). Put plainly: MIC, broth microdilution with resazurin. Format: cell-based. Conditions: for MIC: Staphylococcus epidermidis, read-out: MIC Values Se.
For experiment [8], the system named is human embryonic kidney (HEK293) cell line. Put plainly: In vitro cytotoxicity, resazurin viability. Format: cell-based. The following applies: HEK293, 24 h incubation. Summed up:
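HEK293 cells were counted and seeded at 4000 per well. Test compound was serially diluted from 50 µg/mL, added in triplicate, and incubated 24 h. Resazurin (5%) was then added, and plates were incubated 4 and 6 h before reading. Viability was read as fluorescence at 544 nm excitation and 590 nm emission.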

Experiment [9] has as its system A. baumannii ATCC 747 (Ab47). Put plainly: MIC, broth microdilution with resazurin. Format: cell-based, Acinetobacter baumannii. The following applies: for MIC: Acinetobacter baumannii, ATCC747, read-out: MIC Ab47. Summed up: as §1
Experiment [10] relates to three strains of A. baumannii. Put plainly: MIC summarised in the text over the three A. baumannii strains. Format: cell-based, Acinetobacter baumannii. The gist of the method: as §1
The test system of experiment [11] is A. baumannii ATCC 19606 (Type Strain, AB06). Kind of experiment: MIC, broth microdilution with resazurin. Format: cell-based, Acinetobacter baumannii. Conditions: for MIC: Acinetobacter baumannii, ATCC19606, read-out: MIC Ab06. Summed up:
as §1

The test system of experiment [12] is tested Gram-positive strains (S. aureus incl. MRSA, S. epidermidis, B. subtilis). Put plainly: MIC summarised in the text over the tested Gram-positive strains. The format is cell-based.
A further experiment relates to A. baumannii ATCC 19606. Kind of experiment: SYTO-9/propidium iodide. Conditions: compared with positive control Colistin 6.25 μg/mL. The format is cell-based, Acinetobacter baumannii.
Experiment [13] relates to A. baumannii ATCC BAA-1605 (Ab05). Kind of experiment: MIC, broth microdilution with resazurin. Conditions: NA = No Activity. The format is cell-based, Acinetobacter baumannii. The gist of the method: as §1
The mark [14] stands for this setting: antibiotic-resistant strain, NA = No Activity.

Converted amounts (≈) assume the structure as drawn.

Take “4-[4-[(2,2-Dibenzylhydrazino)methyl]-3-(3-fluorophenyl)pyrazol-1-yl]benzoic Acid [Compound 7]”: the “MIC Values Sa” value in experiment [1] (antibiotic susceptible strain, NA = No Activity) amounted to 12.5 µg/mL. For the same molecule, the “MIC Values Bs” value in [2] is 1.56 µg/mL. In addition, the “MIC Values Sa12” value in experiment [3] (setting [14]) came to 6.25 µg/mL. The “MIC Values Sa91” value in [4] (setting [14]) is 6.25 µg/mL. Also, the “MIC Values Sa99” value in [5] (setting [14]) turned out to be 3.125 µg/mL. Moreover, the “MIC Values Sa92” value in experiment [6] (setting [14]) stood at 3.125 µg/mL.
For orientation: MIC means the smallest concentration in the dilution series that meets the test's criterion for growth inhibition. For `O=C(O)c1ccc(-n2cc(/C=N/N(c3ccccc3)c3ccccc3)c(-c3cccc(F)c3)n2)cc1` [Compound 5, 4-[4-[(E)-(Diphenylhydrazono)methyl]-3-(3-fluorophenyl)pyrazol-1-yl]benzoic Acid], the MIC amounted to 3.12 µg/mL (≈ 6.56 µM) in experiment [1]; 3.12 µg/mL (≈ 6.56 µM) in experiment [3]; 3.12 µg/mL (≈ 6.56 µM) in [7]; 3.12 µg/mL (≈ 6.56 µM) in experiment [4]; 1.56 µg/mL (≈ 3.27 µM) in experiment [5]; 0.78 µg/mL (≈ 1.64 µM) in [6]. The IC50 result in experiment [8] was “High IC50 values”.
With `O=C(O)c1ccc(-n2cc(/C=N/Nc3cccc(Cl)c3)c(-c3cccc(F)c3)n2)cc1` [Compound 8, 4-[4-[(E)-[(3-Chlorophenyl)hydrazono]methyl]-3-(3-fluorophenyl)pyrazol-1-yl]benzoic Acid], the MIC in [9] was 12.5 µg/mL (≈ 28.7 µM); in experiment [1], 6.25 µg/mL (≈ 14.4 µM); in experiment [3], 12.5 µg/mL (≈ 28.7 µM); in experiment [7] it was 12.5 µg/mL (≈ 28.7 µM); in experiment [4], 12.5 µg/mL (≈ 28.7 µM); in [11] it was 6.25 µg/mL (≈ 14.4 µM). Also, the MIC in experiment [5] amounted to 3.12 µg/mL (≈ 7.19 µM); in experiment [6], 6.25 µg/mL (≈ 14.4 µM). Moreover, in experiment [10], the “activity against A. baumannii strains (in words)” value is “moderate activity”.
Consider `O=C(O)c1ccc(-n2cc(/C=N/Nc3cccc(Br)c3)c(-c3cccc(F)c3)n2)cc1` [Compound 9, 4-[4-[(E)-[(3-Bromophenyl)hydrazono]methyl]-3-(3-fluorophenyl)pyrazol-1-yl]benzoic Acid], for which the MIC was found to be 12.5 µg/mL (≈ 26.1 µM) in experiment [9]; 12.5 µg/mL (≈ 26.1 µM) in experiment [1]; 12.5 µg/mL (≈ 26.1 µM) in experiment [3]; 12.5 µg/mL (≈ 26.1 µM) in [7]; 12.5 µg/mL (≈ 26.1 µM) in [4]; 6.25 µg/mL (≈ 13 µM) in experiment [11]. Moreover, the results for the MIC in [5] and in [6] were 3.12 µg/mL (≈ 6.52 µM) and 6.25 µg/mL (≈ 13 µM), respectively. For the same molecule, the “activity against A. baumannii strains (in words)” value in [10] is “moderate activity”.
In the case of `O=C(O)c1ccc(-n2cc(/C=N/Nc3ccc(Br)cc3)c(-c3cccc(F)c3)n2)cc1` [Compound 10, 4-[4-[(E)-[(4-Bromophenyl)hydrazono]methyl]-3-(3-fluorophenyl)pyrazol-1-yl]benzoic Acid], the MIC was found to be 6.25 µg/mL (≈ 13 µM) in experiment [9]; 12.5 µg/mL (≈ 26.1 µM) in [1]; 12.5 µg/mL (≈ 26.1 µM) in experiment [3]; 12.5 µg/mL (≈ 26.1 µM) in experiment [7]; 12.5 µg/mL (≈ 26.1 µM) in experiment [4]; 3.12 µg/mL (≈ 6.52 µM) in experiment [11]. Moreover, the MIC in experiment [5] and in experiment [6] was 6.25 µg/mL (≈ 13 µM) each time. For the same molecule, the “activity against A. baumannii strains (in words)” value in experiment [10] is on record as “moderate activity”.
In the case of `O=C(O)c1ccc(-n2cc(/C=N/Nc3ccc(Cl)cc3Cl)c(-c3cccc(F)c3)n2)cc1` [Compound 12, 4-[4-[(E)-[(2,4-Dichlorophenyl)hydrazono]methyl]-3-(3-fluorophenyl)pyrazol-1-yl]benzoic Acid], the MIC stood at 3.12 µg/mL (≈ 6.66 µM) in experiment [1]; 3.12 µg/mL (≈ 6.66 µM) in experiment [3]; 3.12 µg/mL (≈ 6.66 µM) in [7]; 3.12 µg/mL (≈ 6.66 µM) in [4]; 0.78 µg/mL (≈ 1.66 µM) in [5]; 0.39 µg/mL (≈ 0.831 µM) in [6]. Further, the IC50 result in experiment [8] is listed as “High IC50 values”.
For the molecule `CN1CCN(/N=C/c2cn(-c3ccc(C(=O)O)cc3)nc2-c2cccc(F)c2)CC1` [Compound 21, 4-[3-(3-Fluorophenyl)-4-[(E)-(4-methylpiperazin-1-yl)iminomethyl]pyrazol-1-yl]benzoic Acid], the “activity against the tested strains (in words)” value in experiment [12] is “completely ceased the activity”. For the same molecule, the “membrane disruption ability (ratio of PI to SYTO-9 signals)” value in the experiment on A. baumannii ATCC 19606 is “better membrane disruption ability than the positive control”.
On to `CN(/N=C/c1cn(-c2ccc(C(=O)O)cc2)nc1-c1ccc(F)cc1)c1ccccc1` [Compound 22, 4-[3-(4-Fluorophenyl)-4-[(E)-[methyl(phenyl)hydrazono]methyl]pyrazol-1-yl]benzoic Acid], for which the MIC in [1] is 12.5 µg/mL (≈ 30.2 µM); in experiment [7] it was 12.5 µg/mL (≈ 30.2 µM); in experiment [4] it was 12.5 µg/mL (≈ 30.2 µM); in [5], 12.5 µg/mL (≈ 30.2 µM); in experiment [6], 6.25 µg/mL (≈ 15.1 µM). Moreover, in [12], the “activity against the tested strains (in words)” value is given as “moderate activity”. Moreover, the “membrane disruption ability (ratio of PI to SYTO-9 signals)” value with A. baumannii ATCC 19606 is “better membrane disruption ability than the positive control”.
With `O=C(O)c1ccc(-n2cc(/C=N/N(c3ccccc3)c3ccccc3)c(-c3ccc(F)cc3)n2)cc1` [Compound 23, 4-[4-[(E)-(Diphenylhydrazono)methyl]-3-(4-fluorophenyl)pyrazol-1-yl]benzoic Acid], the MIC is 1.56 µg/mL (≈ 3.27 µM) in [1], 3.12 µg/mL (≈ 6.56 µM) in experiment [3], 1.56 µg/mL (≈ 3.27 µM) in [5] and 0.78 µg/mL (≈ 1.64 µM) in experiment [6]. In addition, the “MIC Values Bs” value in experiment [2] (Table 2) came to 1.56 µg/mL (≈ 3.27 µM). For the same molecule, in experiment [7] (NA = No Activity), the “MIC Values Se” value is given as “no activity”. Further, in experiment [8], the IC50 entry was “High IC50 values”.
Colistin [reference compound]: the “MIC Ab47” value in experiment [9] (NA = No Activity) is 1.56 µg/mL. The “MIC Ab05” value in experiment [13] is 3.125 µg/mL. For the same molecule, in experiment [11] (NA = No Activity), the “MIC Ab06” value was 3.125 µg/mL.
